Assay results: ChEMBL document CHEMBL4033800, “Further Developments of the Phenyl-Pyrrolyl Pentane Series of Nonsteroidal Vitamin D Receptor Modulators as Anticancer Agents” (J Med Chem, 2018)
Active and inactive are the calls of the source. The rule behind the calls is not given here.

Tests used:
[1] = Clearance in Sprague-Dawley rat at 5 mg/kg, iv measured up to 48 hrs post administration by HPLC analysis; format: ADME, organism-based; conditions: in vivo
Method in brief: (§1)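 Male Sprague-Dawley rats (180−220 g), 4 per group, dosed at 5 mg/kg i.v., 20 mg/kg i.p. or 20 mg/kg p.o. Parameters given as mean ± SD (n = 4).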

Mus musculus [2] = assay: Hypercalcemic effect in ICR mouse at 0.5 to 5 mg/kg/day, ip administered for 7 days measured on day 8 post-dose by MTB-based assay relative to control; format: ADME, organism-based; conditions: in vivo, 168 h
Method in brief: (§2)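 Mice were dosed i.p. over a 7-day period and serum calcium was then measured. Each dose level was compared with a vehicle-treated control group (saline cited as the comparator). Data are mean ± SEM, n = 6 per group. Significance versus vehicle was reported at p < 0.05, 0.01 and 0.001.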

Caco-2 = assay: Antiproliferative activity against human Caco2 cells after 48 hrs by MTT assay; format: functional, cell-based; conditions: Caco-2, 48 h
Vitamin D3 receptor = molecular target: T1, Vitamin D3 receptor (Homo sapiens, UniProt P11473); assay: Displacement of fluormone VDR red from human full length VDR after 4 hrs by fluorescence polarization assay
T1 sequence (P11473 whole entry): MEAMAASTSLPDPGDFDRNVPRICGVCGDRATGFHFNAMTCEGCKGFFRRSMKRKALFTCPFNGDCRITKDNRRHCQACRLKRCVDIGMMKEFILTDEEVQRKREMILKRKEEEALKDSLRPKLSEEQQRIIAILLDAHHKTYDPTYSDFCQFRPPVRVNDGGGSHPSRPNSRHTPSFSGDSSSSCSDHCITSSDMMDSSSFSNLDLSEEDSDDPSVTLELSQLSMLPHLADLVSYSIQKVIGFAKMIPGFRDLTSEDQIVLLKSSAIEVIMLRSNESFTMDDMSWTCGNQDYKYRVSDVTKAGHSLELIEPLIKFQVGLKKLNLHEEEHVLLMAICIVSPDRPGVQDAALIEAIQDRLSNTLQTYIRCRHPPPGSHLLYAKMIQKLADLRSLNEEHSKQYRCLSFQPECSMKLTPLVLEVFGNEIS

MCF7 [3] = assay: Induction of cell cycle arrest in human MCF7 cells assessed as accumulation at S phase at 1 uM after 24 hrs by propidium iodide-staining based flow cytometry (reference value: 31.55%); format: functional
[4] = Drug metabolism in human MCF7 cells at 1 uM after 24 hrs by HPLC analysis; format: ADME, cell-based; conditions: read-out: Drug metabolism
Method in brief: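 MCF7 cells were incubated 24 h with 1 µM compound, alongside a medium-only incubation without cells. Mixtures were extracted with chloroform/methanol (3:1, v/v) and quantified by HPLC. Mean ± SEM, n = 3.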

Mus musculus [5] = assay: Hypercalcemic effect in ICR mouse at 30 mg/kg/day, ip administered for 7 days measured on day 8 post-dose by MTB-based assay relative to control; format: ADME, organism-based; conditions: in vivo, 168 h; method in brief: as §2
MCF7 [6] = assay: Antitumor activity against human MCF7 cells xenografted in BALB/c nude mouse assessed as tumor growth inhibition at 10 mg/kg, ip administered every other day; format: functional, organism-based
Method in brief: (§3)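 MCF7 cells transplanted orthotopically into the breast of athymic nude mice. Dosing at 10 mg/kg i.p. in vehicle of polyoxyethylated castor oil/ethanol/saline 1:1:18, with vehicle and saline control groups. Body weight, tumor volume and serum calcium followed.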

Mus musculus [7] = assay: Toxicity in BALB/c nude mouse xenografted with human MCF7 cells assessed as change in body weight at 10 mg/kg, ip administered every other day relative to control; format: organism-based; conditions: in vivo; method in brief: as §3
MCF7 [8] = assay: Antitumor activity against human MCF7 cells xenografted in BALB/c nude mouse assessed as reduction in tumor cell proliferation at 10 mg/kg, ip administered every other day by Ki-67 staining based microscopic analysis; format: functional, organism-based
Method in brief: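 MCF7 orthotopic tumors from nude mice given 10 mg/kg i.p. were sectioned and immunostained for Ki-67. Ki-67-positive area was scored as a percentage of total nuclear area per field (n=10 fields, 400×) and normalized to the calcitriol group.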

[9] = MRT in Sprague-Dawley rat at 20 mg/kg, ip by HPLC analysis; format: ADME, organism-based; conditions: in vivo; method in brief: as §1
[10] = Clearance in Sprague-Dawley rat at 20 mg/kg, ip by HPLC analysis; format: ADME, organism-based; conditions: in vivo; method in brief: as §1
HepG2 = assay: Induction of cell cycle arrest in human HepG2 cells at 1 uM after 24 hrs by propidium iodide-staining based flow cytometry; format: functional

Q: Which clearance [1] does the source give for CCn1c(C(=O)NCCCN2CCOCC2)ccc1C(CC)(CC)c1ccc(OCCC(O)(CC)CC)c(C)c1 here?
A: 8.17 mL/min

Q: What about the Activity (Mus musculus [2]) of the same molecule?
A: Non-Toxic

Q: And the IC50 (Caco-2)?
A: 2720 nM

Q: What about the IC50 (Vitamin D3 receptor) of the same molecule?
A: 406 nM

Q: And the Activity (MCF7 [3])?
A: 22.62%

Q: And the metabolised at 24 h, 1 µM [4]?
A: 6%

Q: What about the Activity (Mus musculus [5]) of the same molecule?
A: Toxic

Q: And the TGI (MCF7 [6])?
A: Active

Q: What about the Activity (Mus musculus [7]) of the same molecule?
A: Non-Toxic

Q: And the Activity (MCF7 [8])?
A: Active

Q: And the MRT [9]?
A: 17.6 h

Q: What about the CL/F [10] of the same molecule?
A: 13 mL/min

Q: And the Activity (HepG2)?
A: Active

Q: With CCN(CC)CCCNC(=O)c1ccc(C(CC)(CC)c2ccc(OCCC(O)(CC)CC)c(C)c2)n1CC as the molecule, how does the clearance [1] read?
A: 3.5 mL/min

Q: What about the Activity (Mus musculus [2]) of the same molecule?
A: Non-Toxic

Q: And the IC50 (Caco-2)?
A: 17 nM

Q: What about the IC50 (Vitamin D3 receptor) of the same molecule?
A: 296 nM

Q: What about the Activity (MCF7 [3]) of the same molecule?
A: 25.13%

Q: And the TGI (MCF7 [6])?
A: Active

Q: And the Activity (Mus musculus [7])?
A: Non-Toxic

Q: What about the Activity (MCF7 [8]) of the same molecule?
A: Active

Q: What about the MRT [9] of the same molecule?
A: 9.3 h

Q: What about the CL/F [10] of the same molecule?
A: 11.3 mL/min

Q: What about the Activity (HepG2) of the same molecule?
A: Active
